# Results reported in ChEMBL document CHEMBL1153007, “Mono and bis-6-arylbenzimidazo[1,2-c]quinazolines: a new class of antimicrobial agents” (2009).
# How the values were obtained:
# Staphylococcus aureus [1] = experiment: Antibacterial activity against Staphylococcus aureus at 1000 ug/ml after 24 hrs by agar diffusion method; type: functional; conditions: read-out: IZ
# Method in brief: (§1)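 Cup-plate agar diffusion on nutrient agar. Cultures grown overnight in NA broth at 37 °C and swabbed onto plates. Test solution at 1000 μg/ml added to 6 mm bores. Plates incubated at 37 °C for 24 h; zone of inhibition measured. Ampicillin plate as standard; one-way ANOVA at p ≤ 0.05.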
# Bacillus subtilis [2] = experiment: Antibacterial activity against Bacillus subtilis at 1000 ug/ml after 24 hrs by agar diffusion method; type: functional; conditions: read-out: IZ; method in brief: as §1
# Streptococcus pyogenes [3] = experiment: Antibacterial activity against Streptococcus pyogenes at 1000 ug/ml after 24 hrs by agar diffusion method; type: functional; conditions: read-out: IZ; method in brief: as §1
# [4] = system: Salmonella enterica subsp. enterica; experiment: Antibacterial activity against Salmonella Typhimurium at 1000 ug/ml after 24 hrs by agar diffusion method; type: functional, Salmonella enterica subsp. enterica serovar Typhimurium; conditions: read-out: IZ; method in brief: as §1
# Escherichia coli [5] = experiment: Antibacterial activity against Escherichia coli at 1000 ug/ml after 24 hrs by agar diffusion method; type: functional; conditions: read-out: IZ; method in brief: as §1
# Klebsiella pneumoniae [6] = experiment: Antibacterial activity against Klebsiella pneumoniae at 1000 ug/ml after 24 hrs by agar diffusion method; type: functional; conditions: read-out: IZ; method in brief: as §1
# Aspergillus niger [7] = experiment: Antifungal activity against Aspergillus niger at 1000 ug/ml after 72 hrs by agar diffusion method; type: functional; conditions: read-out: IZ
# Method in brief: (§2)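 Strains grown and maintained on Sabouraud glucose agar. Test solution at 1000 µg/ml placed in bores cut in the agar. Plates incubated at 26 °C for 72 h, then the zone of inhibition around each bore was measured. Ketoconazole plates as standard; one-way ANOVA at p ≤ 0.05.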
# Candida albicans [8] = experiment: Antifungal activity against Candida albicans at 1000 ug/ml after 72 hrs by agar diffusion method; type: functional; conditions: read-out: IZ; method in brief: as §2
# Trichoderma viride [9] = experiment: Antifungal activity against Trichoderma viride at 1000 ug/ml after 72 hrs by agar diffusion method; type: functional; conditions: read-out: IZ; method in brief: as §2
# Staphylococcus aureus [10] = experiment: Antibacterial activity against Staphylococcus aureus after 24 hrs by liquid dilution method; type: functional
# Method in brief: (§3)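 Liquid dilution in tubes: 1 ml compound solution (stocks 2.5, 5, 10, 15, 20, 25, 30, 35, 40, 45, 50 µg/ml, prepared in appropriate solvent) plus 0.2 ml bacterial inoculum and 3.8 ml sterile water; incubated 24 h, checked for turbidity. MIC taken as lowest concentration with no growth. Ampicillin as reference.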
# Bacillus subtilis [11] = experiment: Antibacterial activity against Bacillus subtilis after 24 hrs by liquid dilution method; type: functional; method in brief: as §3
# Streptococcus pyogenes [12] = experiment: Antibacterial activity against Streptococcus pyogenes after 24 hrs by liquid dilution method; type: functional; method in brief: as §3
# [13] = system: Salmonella enterica subsp. enterica; experiment: Antibacterial activity against Salmonella Typhimurium after 24 hrs by liquid dilution method; type: functional, Salmonella enterica subsp. enterica serovar Typhimurium; method in brief: as §3
# Escherichia coli [14] = experiment: Antibacterial activity against Escherichia coli after 24 hrs by liquid dilution method; type: functional; method in brief: as §3
# Klebsiella pneumoniae [15] = experiment: Antibacterial activity against Klebsiella pneumoniae after 24 hrs by liquid dilution method; type: functional; method in brief: as §3
# Candida albicans [16] = experiment: Antifungal activity against Candida albicans after 72 hrs by liquid dilution method; type: functional
# Method in brief: (§4)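 Liquid dilution in tubes: 1 ml compound solution (stocks 2.5–50 µg/ml, prepared in appropriate solvent) plus 0.2 ml fungal inoculum and 3.8 ml sterile water; checked for turbidity. MIC taken as lowest concentration with no visible growth. Ketoconazole as reference.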
# Aspergillus niger [17] = experiment: Antifungal activity against Aspergillus niger after 24 hrs by liquid dilution method
# Trichoderma viride [18] = experiment: Antifungal activity against Trichoderma viride after 24 hrs by liquid dilution method
# Trichoderma viride [19] = experiment: Antifungal activity against Trichoderma viride after 72 hrs by liquid dilution method; type: functional; method in brief: as §4
# Aspergillus niger [20] = experiment: Antifungal activity against Aspergillus niger after 72 hrs by liquid dilution method; type: functional; method in brief: as §4
Structure (SMILES),zone of inhibition at 1000 µg/mL (Staphylococcus aureus [1]) [mm],zone of inhibition at 1000 µg/mL (Bacillus subtilis [2]) [mm],zone of inhibition at 1000 µg/mL (Streptococcus pyogenes [3]) [mm],zone of inhibition at 1000 µg/mL [4] [mm],zone of inhibition at 1000 µg/mL (Escherichia coli [5]) [mm],zone of inhibition at 1000 µg/mL (Klebsiella pneumoniae [6]) [mm],zone of inhibition at 1000 µg/mL (Aspergillus niger [7]) [mm],zone of inhibition at 1000 µg/mL (Candida albicans [8]) [mm],zone of inhibition at 1000 µg/mL (Trichoderma viride [9]) [mm],MIC (Staphylococcus aureus [10]) [µg/mL],MIC (Bacillus subtilis [11]) [µg/mL],MIC (Streptococcus pyogenes [12]) [µg/mL],MIC [13] [µg/mL],MIC (Escherichia coli [14]) [µg/mL],MIC (Klebsiella pneumoniae [15]) [µg/mL],MIC (Candida albicans [16]) [µg/mL],MIC (Aspergillus niger [17]) [µg/mL],MIC (Trichoderma viride [18]) [µg/mL],MIC (Trichoderma viride [19]) [µg/mL],MIC (Aspergillus niger [20]) [µg/mL]
c1coc(-c2nc3ccccc3c3nc4ccccc4n23)c1,25,21,18,15,20,12,13,11,6,–,–,–,–,–,–,–,–,–,–,–
c1c[nH]c(-c2nc3ccccc3c3nc4ccccc4n23)c1,22,18,13,14,18,12,11,9,9,–,–,–,–,–,–,–,–,–,–,–
c1cc(-c2nc3ccccc3c3nc4ccccc4n23)nc(-c2nc3ccccc3c3nc4ccccc4n23)c1,52,45,50,46,50,49,50,50,45,2.5,15,10,5,5,5,5,2.5,10,–,–
c1ccc(-c2nc3ccccc3c3nc4ccccc4n23)c(-c2nc3ccccc3c3nc4ccccc4n23)c1,18,14,15,12,20,15,16,13,13,–,–,–,–,–,–,–,–,–,–,–
c1cc(-c2nc3ccccc3c3nc4ccccc4n23)cc(-c2nc3ccccc3c3nc4ccccc4n23)c1,21,18,15,15,19,18,18,15,12,–,–,–,–,–,–,–,–,–,–,–
c1ccc2c(c1)nc(-c1ccc(-c3nc4ccccc4c4nc5ccccc5n34)cc1)n1c3ccccc3nc21,25,19,18,14,21,18,21,16,13,–,–,–,–,–,–,–,–,–,–,–
c1ccc(-c2nc3ccccc3c3nc4ccccc4n23)cc1,18,14,13,12,18,16,10,10,9,–,–,–,–,–,–,–,–,–,–,–
c1ccc2c(c1)nc(-c1ccc(-c3nc4ccccc4c4nc5ccccc5n34)s1)n1c3ccccc3nc21,55,50,52,46,51,50,55,51,48,2.5,10,5,5,2.5,5,2.5,2.5,5,–,–
c1csc(-c2nc3ccccc3c3nc4ccccc4n23)c1,51,45,50,40,50,36,51,48,46,5,15,10,15,10,15,15,5,–,10,–
c1ccc(-c2nc3ccccc3c3nc4ccccc4n23)nc1,50,42,49,38,51,35,49,48,45,10,20,15,20,15,20,15,10,–,15,–
CC1(C)S[C@@H]2[C@H](NC(=O)[C@H](N)c3ccccc3)C(=O)N2[C@H]1C(=O)O [AMPICILLIN],48,39,35,45,40,45,–,–,–,10,20,25,10,15,10,–,–,–,–,–
CC(=O)N1CCN(c2ccc(OCC3COC(Cn4ccnc4)(c4ccc(Cl)cc4Cl)O3)cc2)CC1 (centres undefined) [KETOCONAZOLE],–,–,–,–,–,–,45,40,41,–,–,–,–,–,–,25,–,20,–,15
